# SENP1 FRET inh: blocks the human SENP1 SUMO protease catalytic domain. 0.21% of 360,000 active. Q9P0U3. inhibition, % at 10 µM. recombinant SENP1 catalytic domain, CyPet-SUMO1-YPet FRET cleavage;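 active = inhibition at least 30% at 10 µM, raw YFP signal under a set limit, fluorescence ratio 0.5 to 1.5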;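 note: 0% = enzyme with DMSO and 100% = no enzyme wells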
#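 Assay system: hSENP1 catalytic domain, recombinant. Amount: SENP1 enzyme, 20 pM final. Schedule: 50 min reaction, RT, dark. Technique: FRET, CFP and YFP emission. Control set: no-enzyme wells low, DMSO-plus-enzyme wells high control.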
# Rpn11 inh: blocks the human proteasome subunit Rpn11; human 26S proteasome, Ub4-pepOG fluorescence polarization; 20S core pre-blocked with epoxomicin; calls only at 20 µM; 0.59% of 360,000 active; AID 588493;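 active = inhibition at 20 µM, scaled to each plate's controls, above about 33%, limit read from the data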
# HNF4A DNA FP: change in binding of human HNF4 alpha to DNA | HNF4a-FITC DNA binding, fluorescence polarization, 1 h | activity change, % at 10 µM | 0.3% of 360,000 active | AID 1224865; in the data active = activity change above about 30%, passing the limit was not always enough
# Target sequence (P41235 whole entry, looked up): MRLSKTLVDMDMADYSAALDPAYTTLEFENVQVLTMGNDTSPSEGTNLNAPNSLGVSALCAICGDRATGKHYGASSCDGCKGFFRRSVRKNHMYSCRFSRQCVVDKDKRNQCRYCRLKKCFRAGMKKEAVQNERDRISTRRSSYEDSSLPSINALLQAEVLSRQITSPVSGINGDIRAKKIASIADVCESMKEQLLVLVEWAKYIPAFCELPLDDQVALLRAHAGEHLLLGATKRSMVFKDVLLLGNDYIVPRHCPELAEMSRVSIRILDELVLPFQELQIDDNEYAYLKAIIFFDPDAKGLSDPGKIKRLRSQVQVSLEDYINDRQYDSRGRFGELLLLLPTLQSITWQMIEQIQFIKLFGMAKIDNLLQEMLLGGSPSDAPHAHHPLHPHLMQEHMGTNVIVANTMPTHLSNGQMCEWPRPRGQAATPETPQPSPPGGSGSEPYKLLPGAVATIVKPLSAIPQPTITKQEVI
# CSN deneddyl inh: CSN deneddylation inhibition; Purified CSN, SCF-Nedd8-OG deneddylation, fluorescence polarization; inhibition, % at 12.5 µM; 0.38% of 360,000 active; AID 651999;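 active = pattern-corrected inhibition above about 35%, with an unprinted fluorescence ratio check between 0.5 and 1.5, limit read from the data, passing the limit was not always enough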;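 note: 0% = enzyme with substrate and 100% = substrate without enzyme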
#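 Schedule: reaction 90 min, room temperature / Assay system: HEK293T-derived human Csn5 enzyme / Input: Csn5 at 0.24 nM final / Measure: inhibition of Csn5 cleavage, % / Control set: substrate-only high control, full reaction low control / Technique: fluorescence polarization of the substrate / Buffer or medium: Tris/NaCl/DTT buffer, pH 7.5 / Reagent: SCFSkp2-Nedd8OG substrate at 10 nM final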
# UBC9 SUMO inh: SUMOylation inhibition; HTRF SUMOylation assay, SAE1/SAE2 + UBC9, in vitro; inhibition, % at 35 µM; P63279; 0.36% of 290,000 active; AID 2006; in the data active = inhibition above about 50%, passing the limit was not always enough
# TPT1 inh: C. albicans TPT1 enzyme inhibition | inhibition, % at 5 µM | recombinant caTPT1, FP RNA substrate dephosphorylation | AID 1962 | 0.81% of 300,000 active;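 active = inhibition above the mean of all tested compounds plus 3 SD, set per screening campaign, cut at about 24% in these data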;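 note: plate controls were DMSO alone for no effect and ferristatin control at 100 nM for full effect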
# Active calls of the source: *; i = inactive; ? = inconclusive; / = no result shown; + = active, no number. Shown are actives, neighbours in structure and some others; about 1.8% of the full set was active somewhere.
SMILES,SENP1 FRET inh,Rpn11 inh,HNF4A DNA FP,CSN deneddyl inh,UBC9 SUMO inh,TPT1 inh
CC(=O)N1c2c(cc(Br)cc2S(=O)(=O)NCc2ccc3c(c2)OCO3)CC1C (stereo not given),2,i,1,-3,92*,-5
Cn1c(=O)c2c(nc(CN3CCN(c4ccc(F)cc4)CC3)n2CCN2CCOCC2)n(C)c1=O,-2,i,75*,2,10,-3
O=C(Nc1ccc(Nc2ccncc2)cc1)c1ccc(Nc2ccnc3ccc([N+](=O)[O-])cc23)cc1,2,/,204,92,69*,/
CCN(CC)C(=O)C1=C(C)NC(=S)NC1c1ccc(C)s1 (stereo not given),-1,i,-1,2,9,3
COc1ccc(-c2oc3cc(OC(C)=O)cc(OC(C)=O)c3c(=O)c2OC)cc1,-9,i,-5,0,/,/
CN(C)C=NC(=O)c1ccc(N2CCN(c3ncc(C(F)(F)F)cc3Cl)CC2)cc1,0,i,-1,5,30,-3
COc1ccnc(N=CNOCc2ccc(F)cc2Cl)c1C#N,1,i,-2,4,0,1
Cc1cccc(C)c1NC(=O)CCCn1nc(C)c2c(C)n(-c3ccccc3)nc2c1=O,0,i,1,0,13,1
Cc1c(Cl)cccc1NC(=S)NCc1ccccc1,2,i,2,-2,/,0
CCOc1ccc(NC(=O)c2ccc(NC(=O)c3ccc(NC(N)=O)cc3)cc2)cc1,-1,+,-13,19,/,/
CCN1C(=O)/C(=C2/Sc3ccccc3N2CC)SC1=S,-26,/,4,-3,22,5
CCc1ccc(/C=C/C(=O)C2C(=O)c3ccccc3C2=O)cc1,7,i,-8,9,4,0
Cc1cc(=O)[nH]c(N=N/C(=N/Nc2ccc(O)cc2)c2ccccc2)n1,48*,i,0,1,16,-2
N#C/C(=C\c1cccs1)c1nc2ccccc2[nH]1,-39,i,4,-8,-5,8
CCCCNC(=O)c1[nH]c(C)c(C(C)=O)c1C,0,i,34*,-1,-2,-2
CC(=O)NC1C(=O)N(CCN2CCOCC2)c2ccc(Br)cc21 (stereo not given),-4,i,2,2,62*,-3
Cc1ccc(/C=C2/SC(=S)N(C3CCCCC3)C2=O)o1,9,+,34*,29,7,15
O=C(Nc1cccc(-c2nc3ncccc3o2)c1)c1sc2ccccc2c1Cl,3,i,43*,1,14,8
O=C(Nc1cccn(Cc2cccc(F)c2)c1=O)NC1CCCCC1,1,i,-2,-9,99*,0
CCCCN1Cc2c(nc3cc(-c4ccco4)[nH]n3c2=O)C1=O,-38,i,-8,17,92*,-1
CC(C)n1c(O)c(N=Nc2ccc(Cl)nn2)c2ccccc21,17,/,33,44*,-10,4
CC1(C)Cc2c(c(N3CCOCC3)nc3sc4c(NCCN5CCOCC5)nnnc4c23)CS1,-23,i,10,5,0,4
C=CC#CC[N+]1(CC#Cc2ccccc2)CCOCC1,-7,+,189,166*,20,/
COc1c2c(c3c(c1OC)c(=O)c1ccccc1n3C)OCO2,-30,i,-8,7,/,/
O=C(NCc1ccccc1)c1ccc2c(=O)[nH]c3c(C(=O)NCC4CCCO4)sc(=S)n3c2c1 (stereo not given),38*,i,0,7,2,8
SMILES,SENP1 FRET inh,Rpn11 inh,HNF4A DNA FP,CSN deneddyl inh,UBC9 SUMO inh,TPT1 inh
Cc1cc(NC(=O)CSc2ncnc3sccc23)no1,1,i,-3,-2,12,0
COc1ccc(C(=O)OCC(N)=O)cc1[N+](=O)[O-],1,i,0,-5,-12,2
O=C(O)c1ccc(CNC(=O)c2ccc(Br)o2)cc1,0,i,2,-1,9,-2
COc1ccc(CN(C)C(=O)Cc2ccc(OC)c(S(=O)(=O)N3CCOCC3)c2)cc1,-1,i,1,-3,/,0
CCOC(=O)C1CCN(C(=O)Nc2ccc3nc(-c4ccco4)c(-c4ccco4)nc3c2)CC1,-22,i,-10,49,73*,-24
COC(=O)c1cc(S(=O)(=O)N2c3ccccc3CC2C)cn1C (stereo not given),-2,i,2,38*,/,0
O=[N+]([O-])c1ccc(/C=N/NC2=NS(=O)(=O)c3ccccc32)cc1,4,i,2,4,12,3
COc1cc(OC)cc(-c2c(Sc3ccccc3)c3cc(-c4ccc(OC)c(OC)c4)ccc3n2C)c1,1,/,2,-5,/,/
Cc1cc2ncc(Cl)nc2cc1C,-4,i,3,1,-4,-1
Nc1nc(Nc2ccccc2)nc2ccccc12,3,i,0,3,1,-7
Cc1ccc(-c2cc(-c3ccccc3O)nc(N/N=C/c3cccnc3)n2)cc1,1,i,2,0,53*,4
CCOC(=O)c1c(O)cc(C)[nH]c1=O,3,i,-1,-6,8,-5
Cc1cccc(NS(=O)(=O)c2ccc(C(C)(C)C)cc2)n1,-2,i,1,4,3,-1
Cc1ccc(NC(=O)C2C3C=CC4(O3)C2C(=O)N(CCCN2CCCC(C)C2)C4C(=O)NC2CCCCC2)cc1 (stereo not given),1,i,0,17,9,0
O=C(N/N=C\c1cc(Cl)ccc1O)c1ccc(S(=O)(=O)N2CCCCC2)cc1,51*,i,-4,-6,10,10
CCOc1ccc(N/C=C/C(=O)c2ccc(OC)c(OC)c2)cc1,-26,i,1,2,9,0
CC(=O)N(C1=C(Cl)C(=O)c2ccccc2C1=O)C1CCCCC1,-13,i,2,2,71*,2
Oc1ccc(NCc2cccc(OCc3ccc(F)cc3)c2)cc1,1,i,-3,6,74*,-2
Clc1cccc(-c2nc3ccc(Cl)cn3c2Cc2ccccc2)c1,12,i,15,8,/,/
COCCCn1c(=O)/c(=C\c2ccc(OC(F)F)c(OC)c2)s/c1=C(/C#N)C(N)=O,-34,/,51*,68,42,8
Cc1ccnc2nc(C(=O)NCc3ccccc3)nn12,2,i,2,0,-8,1
O=C(O)c1cc(N2N=C(C(F)(F)F)/C(=C/C=C/c3ccco3)C2=O)ccc1Cl,33*,/,-63,40,?,/
O=C(CNc1cccc2ccccc12)N/N=C/c1ccc(C(=O)O)cc1,-7,i,-1,19,77*,-2

# From PubChem
